Bioassay records: PubChem, Sanford-Burnham Center for Chemical Genomics
SENP8 block-1 – inhibitors of human SENP8 protease; Q96LD8; recombinant SENP8, Nedd8 substrate fluorescence; inhibition, % at 20 µM; 360,000 tested, 0.64% active; AID 602440; in the data active means inhibition mostly above about 40%, no sharp cut-off; inactive means mostly below about 27%
Target sequence (Q96LD8 whole entry, looked up): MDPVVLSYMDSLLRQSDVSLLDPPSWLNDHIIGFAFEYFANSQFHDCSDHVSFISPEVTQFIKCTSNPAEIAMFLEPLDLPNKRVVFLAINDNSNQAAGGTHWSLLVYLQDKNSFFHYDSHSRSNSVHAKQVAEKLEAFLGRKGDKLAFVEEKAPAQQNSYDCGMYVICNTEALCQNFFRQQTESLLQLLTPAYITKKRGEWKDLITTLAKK
SENP8 block-2 – inhibitors of human SENP8 protease. Q96LD8. purified SENP8, Z-RLRGG-aminoluciferin cleavage, luminescence. inhibition, % at 10 µM. 330,000 tested, 1.2% active. AID 2540; in the data active means inhibition above about 50%
SENP1 inh – inhibitors of human SENP1 SUMO protease catalytic domain | Q9P0U3 | recombinant SENP1 catalytic domain, CyPet-SUMO1-YPet FRET cleavage | inhibition, % at 10 µM | 360,000 tested, 0.21% active;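 active means inhibition at least 30% at 10 µM, raw YFP signal under a set limit, fluorescence ratio 0.5 to 1.5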;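 further: 0% = enzyme with DMSO and 100% = no enzyme wells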
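Assay system – human recombinant His6-tagged SENP1 catalytic domain enzyme · Input – SENP1 enzyme, 20 pM final · Buffer or medium – Tris pH 8 buffer plus EDTA, NaCl, BME, BSA, NP40, catalase · Schedule – 50 min reaction at room temperature · Technique – FRET read of cyan and yellow fluorescence · Control set – no-enzyme wells low, DMSO-plus-enzyme wells high control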
SENP6 block – SENP6 protease inhibition. Q9GZR1. Recombinant SENP6 catalytic domain, aminoluciferin luminescence. inhibition, % at 10 µM. 330,000 tested, 1.8% active. AID 2599;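 active means inhibition above about 50% at the single tested dose, limit read from the data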;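 further: plate controls were DMSO wells with enzyme for no effect and DMSO wells lacking enzyme for full effect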
SENP7 block – blocks the human protease SENP7 | Q9BQF6 | recombinant SENP7, Z-RLRGG-aminoluciferin luminescence, 40 min | inhibition, % at 5 µM | 330,000 tested, 1.5% active;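 active means inhibition above about 50% at the single test dose, limit read from the data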;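 further: plate controls were DMSO with enzyme for no effect and no enzyme buffer wells for full effect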
SENP8 conf – human SENP8 inhibition, confirmed. AID 488912. Recombinant SENP8, Z-RLRGG-aminoluciferin luminescence, 60 min. inhibition, % at 12.5 µM. 6,200 tested, 40% active. shares compounds with SENP7 block;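 active means mean inhibition across replicates above about 50%, limit read from the data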
SENP6 confirm – confirmation of human SENP6 protease inhibitors; shares compounds with SENP7 block; recombinant SENP6, Z-RLRGG-aminoluciferin luminescence; inhibition, % at 12.5 µM; 6,200 tested, 58% active
SENP7 confirm – human SENP7 inhibition, confirmed | shares compounds with SENP7 block | recombinant SENP7, Z-RLRGG-aminoluciferin luminescence, 40 min | inhibition, % at 12.5 µM | 6,200 tested, 69% active
Casp3 SENP sel – inhibits human caspase-3 in SENP selectivity test. shares compounds with SENP7 block. purified caspase-3, Z-DEVD-aminoluciferin luminescence, 60 min. inhibition, % at 12.5 µM. 6,200 tested, 60% active;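 active means mean inhibition above about 50%, limit read from the data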;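 further: plate controls were enzyme with DMSO for no effect and wells without caspase-3 for full effect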
Target sequence (P42574 28-227 limits assumed): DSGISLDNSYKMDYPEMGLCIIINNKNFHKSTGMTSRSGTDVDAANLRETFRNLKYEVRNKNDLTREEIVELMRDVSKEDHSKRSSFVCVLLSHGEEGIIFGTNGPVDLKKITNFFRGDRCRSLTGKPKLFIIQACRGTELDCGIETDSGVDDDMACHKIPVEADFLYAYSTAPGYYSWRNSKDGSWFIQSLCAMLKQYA
SENP luc ctr – counter-screen for SENP inhibitors: luminescence interference; AID 488919; shares compounds with SENP7 block; Pre-incubated SENP8/Z-RLRGG-aminoluciferin, luciferase luminescence interference; inhibition, % at 12.5 µM; 6,200 tested, 39% active;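 active means mean inhibition above about 50% when retested at one dose, limit read from the data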;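 further: plate controls were DMSO wells with completed reaction for no effect and substrate without enzyme for full effect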
An asterisk follows results filed as active; i = inactive; nt = no result given; ! = not confirmed by another sample. Shown are actives, neighbours in structure and some others; about 2.5% of the full set was active somewhere.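 How the source made its calls, unless noted: active means mean inhibition above about 50% in the one-dose retest (limit read from the data); inactive means the rest.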

SMILES	SENP8 block-1	SENP8 block-2	SENP1 inh	SENP6 block	SENP7 block	SENP8 conf	SENP6 confirm	SENP7 confirm	Casp3 SENP sel	SENP luc ctr
O=C(Nc1ccc(Cl)cc1)c1ccc2c(c1)OCO2	22	37	0	73*	76*	37	54*	88*	74*	18
CCN(CC)c1ccc(/C=N/NC(=O)c2ccoc2C)c(O)c1	-116	94*	-56	98*	100*	96*	98*	103*	40	5
CC1(C)Oc2ccc(C(=O)NNC(=O)Nc3ccccc3)cc2NC1=O	16	-4	1	-14	-5	nt	nt	nt	nt	nt
COc1ccc(-c2cc(=O)c3cc(OC)ccc3[nH]2)cc1	i	74*	-1	84*	81*	17	78*	96*	93*	-5
O=C(Nc1ccc2ccccc2c1)c1ccccc1F	8	82*	0	86*	92*	64*	89*	98*	82*	88*
CO/N=C/c1ccc(Sc2ccc(C)cc2)c([N+](=O)[O-])c1	32	-4	1	-6	2	nt	nt	nt	nt	nt
Oc1ccccc1/C=C/c1noc(-c2ccccc2O)n1	-122	3	1	-6	52*	-5	1	79*	38	5
O=C(O)c1cccc(NC(=O)c2cccc(S(=O)(=O)N3CCc4ccccc43)c2)c1	4	22	0	54*	0	41	37	70*	3	43
COc1ccc(NC(=O)c2cc([N+](=O)[O-])ccc2O)cc1	29	96*	2	100*	100*	-25	101*	104*	100*	100*
CC(C)c1ccc2oc3nc(N)c(C(=O)O)cc3c(=O)c2c1	nt	96*	nt	97*	101*	98*	99*	102*	97*	91*
O=C(O)c1ccc(N/N=C/c2c(F)cccc2Cl)cc1	-12	96*	-2	97*	98*	100*	101*	104*	96*	99*
O=C(N/N=C/c1ccc(OC2CSC2)cc1)c1ccccc1	15	52*	0	62*	0	7	3	10	25	-6
O=C1O[C@@H](c2ccccc2)C[C@@H](O)C(=O)CCc2ccccc21	-10	nt	1	nt	nt	nt	nt	nt	nt	nt
CCOC(=O)C1CCN(c2ncnc3c2oc2ccccc23)CC1	-34	-1	0	-15	0	nt	nt	nt	nt	nt
Cc1ccc(C(=O)c2cc3ccccc3o2)cc1	17	44	2	77*	56*	32	60*	86*	52*	59*
COc1cc(/C=N/NC(=O)c2cccs2)ccc1O	35	-1	3	20	6	nt	nt	nt	nt	nt
O=C(Nc1ccc(OC(=O)c2cccs2)cc1)c1ccco1	28	67*	1	87*	82*	72*	72*	94*	77*	44
Cc1cc(C)cc(NC(=O)Nc2ccc(N3CCCCC3)cc2)c1	24	80*	3	81*	82*	16	20	42	33	20
CCOc1ccccc1OCCC(=O)Nc1ccc2c(c1)OCO2	3	-5	-5	-20	-3	nt	nt	nt	nt	nt
O=C(N/N=C/c1cccs1)c1n[nH]c2c1CCC2	4	50	3	79*	77*	41	70*	89*	90*	51*
COc1ccc(COC[B-](F)(F)F)cc1	17	nt	1	nt	nt	nt	nt	nt	nt	nt
COc1ccc2nc(-c3ccco3)c(-c3ccco3)nc2c1	-200	22	-18	23	4	nt	nt	nt	nt	nt
CCSc1ncc(Cl)c(C(=O)Nc2ccccc2Cl)n1	12	-5	2	-27	9	nt	nt	nt	nt	nt
O=C(Nc1ccc(Cl)cc1)Nc1cccc2nsnc12	-84	91*	-27	92*	94*	-13	91*	88*	82*	47
N#Cc1c(NC(=O)COC(=O)c2ccc(F)cc2)sc2c1CCC2	-4	1	-3	-4	51*	-5	-4	2	10	8
SMILES	SENP8 block-1	SENP8 block-2	SENP1 inh	SENP6 block	SENP7 block	SENP8 conf	SENP6 confirm	SENP7 confirm	Casp3 SENP sel	SENP luc ctr
CN(C(=O)Cn1c(=O)oc2cc(S(=O)(=O)N3CCCC3)ccc21)C1CCCCC1	20	3	1	-8	-2	nt	nt	nt	nt	nt
CN=C1S/C(=C\c2cc(C)n(-c3ccccc3F)c2C)C(=O)N1C	-14	63*	-5	42	66*	86*	88*	96*	70*	74*
COc1ccc(C2Nc3ccccc3C(=O)N2Cc2ccco2)cc1CN1C(=O)c2ccccc2C1=O (centres undefined)	-67	-1	0	-4	66*!	3	8	10	5	6
CCN(CC)CC(C)CNC(=O)C1(O)c2ccccc2NC(=O)N1c1ccc(Cl)c(Cl)c1 (centres undefined)	18	0	1	11	-21	nt	nt	nt	nt	nt
O=C(Nc1cccc(Cl)c1)Nc1nccs1	1	-4	0	35	25	nt	nt	nt	nt	nt
CCOc1cc(C2NN=C(c3ccccc3)S2)ccc1OCc1ccccc1Cl (centres undefined)	-279	42	1	66*	8	53*	48	84*	69*	58*
CCOC(=O)c1sc(NC(=O)c2ccccc2)cc1C	-44	77*	-2	93*	94*	57*	90*	100*	84*	39
COC(=O)C1CCN(C(=O)CSc2nnc(-c3ccccc3)o2)CC1	20	-1	0	2	-9	nt	nt	nt	nt	nt
Cc1cc(C(=O)Nc2ccncc2)c(C)o1	14	nt	-1	nt	nt	nt	nt	nt	nt	nt
O=C(Nc1ccc(OCc2ccccc2)cc1)c1cccs1	18	58*	0	70*	84*	41	60*	93*	73*	0
Cc1ccc(-c2nc(Nc3ccccc3)n[nH]2)cc1	-114	14	1	51*	51*	16	35	73*	22	25
Cc1noc(C)c1S(=O)(=O)N(C)C[C@H]1Oc2c(NS(=O)(=O)c3cn(C)cn3)cccc2C(=O)N([C@H](C)CO)C[C@@H]1C	-2	7	0	-14	-4	nt	nt	nt	nt	nt
O=C(O)c1ccc(-c2noc(-c3cccc(Cl)c3)n2)cc1	11	98*	-1	97*	97*	98*	99*	102*	98*	95*
CCOC(=O)N1CCN(C(=O)C[C@@H]2C[C@@]3(C(=O)OCC)CCC=C3N(Cc3ccco3)C2=O)CC1	4	nt	-1	nt	nt	nt	nt	nt	nt	nt
